Laboratory results: ChEMBL document CHEMBL1129041, “Design of orally active dual inhibitors of neutral endopeptidase and angiotensin-converting enzyme with long duration of action” (J Med Chem, 1996)

Assays:
[1] = target: T1, Angiotensin-converting enzyme (Rattus norvegicus, UniProt P47820); assay: In vitro inhibition of rat angiotensin I converting enzyme
T1 sequence (P47820 whole entry): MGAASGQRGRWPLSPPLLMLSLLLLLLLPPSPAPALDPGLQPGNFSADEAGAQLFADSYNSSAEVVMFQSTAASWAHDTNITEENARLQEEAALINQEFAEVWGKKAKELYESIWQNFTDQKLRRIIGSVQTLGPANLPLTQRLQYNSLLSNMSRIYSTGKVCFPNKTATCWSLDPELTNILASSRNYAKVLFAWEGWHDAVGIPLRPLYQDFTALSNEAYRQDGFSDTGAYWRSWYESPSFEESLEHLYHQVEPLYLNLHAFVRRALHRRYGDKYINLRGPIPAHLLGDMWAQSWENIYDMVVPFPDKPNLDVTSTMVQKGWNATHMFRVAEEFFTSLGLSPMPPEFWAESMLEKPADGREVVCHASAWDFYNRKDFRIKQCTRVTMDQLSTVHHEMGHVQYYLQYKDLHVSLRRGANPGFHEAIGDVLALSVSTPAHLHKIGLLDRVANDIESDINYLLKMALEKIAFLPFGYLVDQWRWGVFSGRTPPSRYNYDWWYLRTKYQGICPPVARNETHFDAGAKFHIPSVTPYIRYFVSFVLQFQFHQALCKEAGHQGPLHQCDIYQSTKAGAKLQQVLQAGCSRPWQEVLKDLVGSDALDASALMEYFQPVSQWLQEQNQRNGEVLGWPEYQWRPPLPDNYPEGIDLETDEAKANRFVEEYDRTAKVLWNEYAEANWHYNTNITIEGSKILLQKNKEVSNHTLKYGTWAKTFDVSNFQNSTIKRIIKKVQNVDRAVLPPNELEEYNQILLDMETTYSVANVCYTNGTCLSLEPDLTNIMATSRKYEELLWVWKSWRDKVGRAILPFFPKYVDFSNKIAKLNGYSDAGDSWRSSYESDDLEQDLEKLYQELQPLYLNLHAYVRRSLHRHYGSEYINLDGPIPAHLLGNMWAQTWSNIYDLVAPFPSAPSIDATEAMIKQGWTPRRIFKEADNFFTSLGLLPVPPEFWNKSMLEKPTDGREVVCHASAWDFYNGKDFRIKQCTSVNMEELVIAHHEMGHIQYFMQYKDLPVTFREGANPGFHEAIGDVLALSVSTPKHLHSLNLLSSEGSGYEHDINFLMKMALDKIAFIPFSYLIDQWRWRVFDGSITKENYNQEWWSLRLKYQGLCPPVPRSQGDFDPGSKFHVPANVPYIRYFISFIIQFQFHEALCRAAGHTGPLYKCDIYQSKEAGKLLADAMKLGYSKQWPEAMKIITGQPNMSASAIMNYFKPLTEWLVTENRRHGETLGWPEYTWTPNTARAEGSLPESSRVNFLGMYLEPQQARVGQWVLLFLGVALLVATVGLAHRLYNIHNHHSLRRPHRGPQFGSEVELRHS
Procedure, shortened: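 ACE purified from rat testis, 0.02 pmol/100 µL final, preincubated 15 min at 37 °C with varying inhibitor in 50 mM Tris-HCl pH 8.0. N-Cbz-Phe-His-Leu added to 0.05 mM final, 15 min; stopped with 2 M NaOH. His-Leu measured fluorimetrically (ex 365, em 495 nm) against a His-Leu calibration curve. IC50 is the mean ± SEM of three experiments in triplicate.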

Neprilysin = target: T2, Neprilysin (Oryctolagus cuniculus, UniProt P08049); assay: In vitro inhibition of neutral endopeptidase
T2 sequence (P08049 whole entry): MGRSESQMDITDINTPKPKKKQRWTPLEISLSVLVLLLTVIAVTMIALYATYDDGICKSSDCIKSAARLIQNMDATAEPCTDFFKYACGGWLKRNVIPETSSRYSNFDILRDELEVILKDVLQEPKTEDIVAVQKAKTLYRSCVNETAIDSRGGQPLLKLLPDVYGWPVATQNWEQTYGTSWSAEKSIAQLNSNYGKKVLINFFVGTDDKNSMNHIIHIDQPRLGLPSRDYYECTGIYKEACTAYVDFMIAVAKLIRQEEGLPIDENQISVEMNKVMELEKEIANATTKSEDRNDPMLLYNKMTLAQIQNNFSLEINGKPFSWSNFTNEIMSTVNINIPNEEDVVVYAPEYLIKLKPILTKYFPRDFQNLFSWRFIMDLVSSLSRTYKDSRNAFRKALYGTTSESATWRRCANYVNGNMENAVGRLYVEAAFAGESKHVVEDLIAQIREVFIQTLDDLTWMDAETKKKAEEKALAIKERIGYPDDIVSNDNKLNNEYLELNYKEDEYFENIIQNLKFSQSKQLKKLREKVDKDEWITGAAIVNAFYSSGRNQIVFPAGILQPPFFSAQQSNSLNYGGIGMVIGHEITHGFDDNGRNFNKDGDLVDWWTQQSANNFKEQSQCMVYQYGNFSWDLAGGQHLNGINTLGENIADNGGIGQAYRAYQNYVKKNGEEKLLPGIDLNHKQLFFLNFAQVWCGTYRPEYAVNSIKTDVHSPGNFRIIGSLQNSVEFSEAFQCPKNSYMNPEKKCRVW
Procedure, shortened: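 NEP purified from rabbit kidney, 1 pmol/100 µL final, preincubated 15 min at 25 °C with increasing inhibitor concentrations in 50 mM Tris-HCl pH 7.4. Substrate [3H]-D-Ala2-Leu-enkephalin at 20 nM final, 30 min; stopped with 0.5 M HCl. [3H]Tyr-D-Ala-Gly separated on polystyrene beads and counted by scintillation. IC50 is the mean ± SEM of three independent experiments run in triplicate.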

[2] = target: T3, Neprilysin (Mus musculus) (UniProt Q61391); assay: In vivo percent inhibition activity against kidney Neutral endopeptidase 2 hr after oral administration of a dose of 2.6 x 10e-5 mol/kg; assay type: organism-based
T3 sequence (whole entry): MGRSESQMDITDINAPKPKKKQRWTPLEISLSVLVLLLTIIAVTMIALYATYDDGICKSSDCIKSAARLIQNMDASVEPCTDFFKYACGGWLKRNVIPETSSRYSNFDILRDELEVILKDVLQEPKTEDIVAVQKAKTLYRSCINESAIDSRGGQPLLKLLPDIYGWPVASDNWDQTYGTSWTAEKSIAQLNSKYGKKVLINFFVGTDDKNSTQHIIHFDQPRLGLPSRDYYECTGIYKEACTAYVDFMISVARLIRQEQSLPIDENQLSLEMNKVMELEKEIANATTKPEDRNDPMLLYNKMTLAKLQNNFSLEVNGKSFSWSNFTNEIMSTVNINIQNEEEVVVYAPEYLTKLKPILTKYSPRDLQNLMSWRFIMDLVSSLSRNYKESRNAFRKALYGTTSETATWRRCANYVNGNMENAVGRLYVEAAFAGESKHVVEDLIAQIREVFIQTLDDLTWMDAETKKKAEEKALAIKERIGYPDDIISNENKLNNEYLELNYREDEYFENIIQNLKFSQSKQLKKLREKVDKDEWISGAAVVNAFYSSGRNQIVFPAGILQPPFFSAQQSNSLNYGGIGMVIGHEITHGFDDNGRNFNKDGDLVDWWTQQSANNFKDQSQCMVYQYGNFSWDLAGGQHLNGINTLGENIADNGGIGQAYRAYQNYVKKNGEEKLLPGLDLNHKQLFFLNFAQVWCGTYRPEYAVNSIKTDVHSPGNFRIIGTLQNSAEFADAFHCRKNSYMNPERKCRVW
Procedure, shortened: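 Mice given a single oral dose in 10% ethanol/10% cremophor/80% water; kidneys taken 2 h later and homogenized at 4 °C in 50 mM Tris-HCl pH 7.4. Membrane fraction (100000g) preincubated 5 min at 25 °C with bestatin and captopril, then incubated 10 min with [3H]-D-Ala2-Leu-enkephalin (2 × 10^-8 M). [3H]Tyr-D-Ala-Gly counted; blanks contained 10^-5 M retrothiorphan.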

SMILES | IC50 [1] | IC50 (Neprilysin) | inhibition [2]
C[C@H](NC(=O)[C@@H](S)Cc1ccccc1)C(=O)N1[C@@H](c2ccccc2)CC[C@H]1C(=O)O | 45 nM | 10 nM | –
O=C(O)c1ccc(CC(S)C(=O)NCC(=O)N2[C@@H](c3ccccc3O)CC[C@H]2C(=O)O)cc1 (some centres not stated) | 5.3 nM | 62 nM | –
CC[C@H](C)C(S)C(=O)NCC(=O)N1[C@@H](c2ccccc2)CC[C@H]1C(=O)O (some centres not stated) | 3.7 nM | 50 nM | –
COc1ccc(C[C@H](S)C(=O)NCC(=O)N2[C@@H](c3ccccc3O)CC[C@H]2C(=O)O)cc1 | 0.42 nM | 2.2 nM | –
Nc1ccc(C[C@H](S)C(=O)NCC(=O)N2[C@@H](c3ccccc3)CC[C@H]2C(=O)O)cc1 | 3.5 nM | 1.8 nM | –
O=C(NCC(=O)N1[C@@H](c2ccccc2O)CC[C@H]1C(=O)O)[C@@H](S)Cc1ccccc1 | 0.5 nM | 1 nM | –
NCCCCC(S)C(=O)NCC(=O)N1[C@@H](c2ccccc2)CC[C@H]1C(=O)O (some centres not stated) | 403 nM | 500 nM | –
COc1ccc(C[C@H](S)C(=O)NCC(=O)N2[C@@H](c3ccccc3OC)CC[C@H]2C(=O)O)cc1 | 2.2 nM | 2.5 nM | –
Cc1ccccc1[C@@H]1CCC(C(=O)O)N1C(=O)CNC(=O)[C@@H](S)Cc1ccccc1 (single isomer, unassigned; 17) | 33 nM | 8.5 nM | –
Cc1ccccc1C1CC[C@H](C(=O)O)N1C(=O)CNC(=O)[C@@H](S)Cc1ccccc1 (single isomer, unassigned) | 112 nM | 25 nM | –
O=C(NCC(=O)N1[C@@H](c2ccccc2)CC[C@H]1C(=O)O)[C@H](S)Cc1ccccc1 | 25 nM | 3.2 nM | –
O=C(NCC(=O)N1[C@@H](c2ccccc2O)CC[C@H]1C(=O)O)C(S)Cc1ccc(Cl)cc1 (some centres not stated) | 0.9 nM | 1.2 nM | –
Cc1cccc([C@H]2CC[C@@H](C(=O)O)N2C(=O)CNC(=O)[C@@H](S)Cc2ccccc2)c1 | 6.2 nM | 2.3 nM | –
COc1ccccc1[C@H]1CC[C@@H](C(=O)O)N1C(=O)CNC(=O)[C@@H](S)Cc1ccc(O)cc1 | 4.5 nM | 3.4 nM | –
Cc1ccccc1[C@@H]1CCC(C(=O)O)N1C(=O)CNC(=O)[C@@H](S)Cc1ccccc1 (single isomer, unassigned; 18) | 48 nM | 17 nM | –

Further lines, results first:

IC50 [1] | IC50 (Neprilysin) | inhibition [2] | SMILES
3.1 nM | 1.5 nM | – | Cc1cccc(C2CCC(C(=O)O)N2C(=O)CNC(=O)[C@@H](S)Cc2ccc(O)cc2)c1 (some centres not stated)
3.8 nM | 5.3 nM | – | O=C(NCC(=O)N1[C@@H](c2cccc(O)c2)CC[C@H]1C(=O)O)C(S)Cc1ccc(F)cc1 (some centres not stated)
12.5 nM | 5.1 nM | – | Cc1ccccc1[C@@H]1CCC(C(=O)O)N1C(=O)CNC(=O)[C@@H](S)Cc1ccc(O)cc1 (single isomer, unassigned)
4.2 nM | 3.4 nM | – | O=C(NCC(=O)N1[C@@H](c2ccccc2)CC[C@H]1C(=O)O)[C@@H](S)Cc1ccc(O)cc1
1.5 nM | 2.4 nM | – | O=C(NCC(=O)N1[C@@H](c2cccc(O)c2)CC[C@H]1C(=O)O)[C@@H](S)Cc1ccccc1
0.46 nM | 6.36 nM | 25% | O=C(NCC(=O)N1[C@@H](c2ccc(O)cc2)CC[C@H]1C(=O)O)[C@@H](S)Cc1ccc(O)cc1
23 nM | 26 nM | – | Nc1ccc([C@H]2CC[C@@H](C(=O)O)N2C(=O)CNC(=O)[C@@H](S)Cc2ccc(O)cc2)cc1
3.2 nM | 4.3 nM | – | O=C(NCC(=O)N1[C@@H](c2cccc(O)c2)CC[C@H]1C(=O)O)[C@@H](S)Cc1cccc(O)c1
